Experimental data taken from PMC6175042 (Journal of nuclear medicine : official publication, Society …, 2018).

Key:
[1] = system: αvβ3 integrin-positive SK-RC-52 xenograft tumours; assay: Ex vivo biodistribution in mice with SK-RC-52 xenografts; details: i.v. 0.5 nmol/mouse, 1 h post injection, n=5; for Tumour uptake, SK-RC-52: mean ± SD; for Tumour-to-blood ratio, SK-RC-52 / Tumour-to-duodenum ratio / Tumour-to-heart ratio / Tumour-to-kidneys ratio / Tumour-to-liver ratio / Tumour-to-lung ratio / Tumour-to-muscle ratio / Tumour-to-pancreas ratio / Tumour-to-spleen ratio / Tumour-to-stomach ratio: SK-RC-52
Outline: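 Female athymic BALB/c nu/nu mice (6–8 weeks) received 2x10^6 SK-RC-52 cells s.c. in the left flank. Cells were grown in RPMI 1640 with 10% FCS and 1% glutamine. The 68Ga-labelled test compound (15 MBq in 0.3 ml PBS with 0.5% BSA, pH 7.4) was injected via the tail vein into awake, heat-lamp-warmed mice. After CO2/O2 euthanasia, tissues were dissected, weighed and gamma-counted against 1% standards, giving %ID/g.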

αvβ3 integrin = details: cited from earlier work
[2] = system: αvβ3 integrin-negative FaDu xenograft tumours (αvβ3 integrin expressed solely on neovasculature); assay: Ex vivo biodistribution in mice with FaDu xenografts; details: i.v. 0.5 nmol/mouse, 1 h post injection, n=5; for Tumour uptake, FaDu: mean ± SD; for Tumour-to-blood ratio, FaDu / Tumour-to-duodenum ratio / Tumour-to-heart ratio / Tumour-to-kidneys ratio / Tumour-to-liver ratio / Tumour-to-lung ratio / Tumour-to-muscle ratio / Tumour-to-pancreas ratio / Tumour-to-spleen ratio / Tumour-to-stomach ratio: FaDu
[3] = as above; details: female, BALB/c nude (BALB/c nu/nu/Foxn1nu), mouse, salivary glands, iv, 0.5 nmol/mouse

Compound	Tumour uptake, SK-RC-52 [1]	Tumour-to-blood ratio, SK-RC-52 [1]	Tumour-to-duodenum ratio [1]	Tumour-to-heart ratio [1]	Tumour-to-kidneys ratio [1]	Tumour-to-liver ratio [1]	Tumour-to-lung ratio [1]	Tumour-to-muscle ratio [1]	Tumour-to-pancreas ratio [1]	Tumour-to-spleen ratio [1]	Tumour-to-stomach ratio [1]	Tumour targeting compared to monomeric RGD peptides (αvβ3 integrin)	Tumour uptake, FaDu [2]	Tumour-to-blood ratio, FaDu [2]	Tumour-to-duodenum ratio [2]	Tumour-to-heart ratio [2]	Tumour-to-kidneys ratio [2]	Tumour-to-liver ratio [2]	Tumour-to-lung ratio [2]	Tumour-to-muscle ratio [2]	also measured
N=C(N)NCCC[C@@H]1NC(=O)[C@H](CCCCNC(=O)CCOCCOCCOCCOCCNC(=O)CCP(=O)(O)CN2CCN(CP(=O)(O)CCC(=O)NCCOCCOCCOCCOCCC(=O)NCCCC[C@@H]3NC(=O)[C@@H](Cc4ccccc4)NC(=O)[C@H](CC(=O)O)NC(=O)CNC(=O)[C@H](CCCNC(=N)N)NC3=O)CCN(CP(=O)(O)CCC(=O)NCCOCCOCCOCCOCCC(=O)NCCCC[C@@H]3NC(=O)[C@@H](Cc4ccccc4)NC(=O)[C@H](CC(=O)O)NC(=O)CNC(=O)[C@H](CCCNC(=N)N)NC3=O)CC2)NC(=O)[C@@H](Cc2ccccc2)NC(=O)[C@H](CC(=O)O)NC(=O)CNC1=O (single isomer, unassigned) [^68Ga-TRAP-(RGD)3, metal not drawn]	4.4±0.8 %ID/g	38.5±3.8	1.4±0.4	15.3±2.3	1.1±0.1	3.0±0.5	4.8±0.9	20.9±3.6	17.3±3.7	3.0±0.5	3.0±0.7	improved tumour targeting	1.0±0.2 %ID/g	5.8±0.9	0.3±0.07	4.4±1.4	0.5±0.1	0.8±0.2	1.5±0.4	4.8±1.2	Tumour-to-pancreas ratio [2]: 4.6±1.0; Tumour-to-spleen ratio [2]: 0.9±0.2; Tumour-to-stomach ratio [2]: 0.8±0.2; tissue uptake at 1 h [3]: 0.7 ± 0.1 %ID/g
C/C1=C/C(=O)N(O)CCC[C@H](NC(=O)CCC(=O)NCCCC[C@@H]2NC(=O)[C@@H](Cc3ccccc3)NC(=O)[C@H](CC(=O)O)NC(=O)CNC(=O)[C@H](CCCNC(=N)N)NC2=O)C(=O)OCC/C(C)=C\C(=O)N(O)CCC[C@H](NC(=O)CCC(=O)NCCCC[C@@H]2NC(=O)[C@@H](Cc3ccccc3)NC(=O)[C@H](CC(=O)O)NC(=O)CNC(=O)[C@H](CCCNC(=N)N)NC2=O)C(=O)OCC/C(C)=C\C(=O)N(O)CCC[C@H](NC(=O)CCC(=O)NCCCC[C@@H]2NC(=O)[C@@H](Cc3ccccc3)NC(=O)[C@H](CC(=O)O)NC(=O)CNC(=O)[C@H](CCCNC(=N)N)NC2=O)C(=O)OCC1 [^68Ga-FSC-(RGD)3, metal not drawn]	12.5±2.5 %ID/g	30.7±8.1	1.5±0.4	12.4±3.2	1.9±0.3	2.5±0.2	4.8±0.9	17.2±3.2	17.9±3.5	2.6±0.5	2.6±0.3	improved tumour targeting	1.9±0.3 %ID/g	3.5±0.6	0.4±0.08	2.4±0.4	0.4±0.05	0.8±0.1	0.9±0.1	3.6±0.6	Tumour-to-pancreas ratio [2]: 3.0±0.4; Tumour-to-spleen ratio [2]: 0.6±0.06; Tumour-to-stomach ratio [2]: 0.6±0.1; tissue uptake at 1 h [3]: 2.2 ± 0.3 %ID/g
